Published values collected from several papers.
Effect on: cell growth or viability

Nc1nc(O)c2ncn(COC(CO)CO)c2n1
CC50 (HFF; ATP luminescence): > 150 µM

O=c1[nH]c2cc(-c3ccccc3)ccc2c(=O)n1O
CC50 (HFF; MTS; 7 days): 29 µM

O=S(=O)(c1ccc(Cl)cc1)c1nc(-c2ccccc2)oc1S(=O)(=O)c1ccc(Cl)cc1
CC50 (HFF; ATP luminescence): 86.2 µM

O=c1[nH]c2cc(-c3ccc(Cl)cc3)sc2c(=O)n1O
CC50 (HFF; MTS; 7 days): > 50 µM

CCN(CC)CCNC(=O)CN1C(=O)Cc2c([nH]c3ccc(Br)cc23)-c2ccc(Cl)cc21
CC50 (J774; WST-1; 24 h): ≤ 10 µM

O=c1[nH]c2sc3c(c2c(=O)n1O)CCN(Cc1ccccc1)C3
CC50 (HFF; MTS; 7 days): > 50 µM

NCCCCNC(=O)CN1C(=O)Cc2c([nH]c3ccc(Br)cc23)-c2ccc(Cl)cc21
CC50 (J774; WST-1; 24 h): ≥ 100 µM

CN(C)c1ccc(C(=C2C=CC(=[N+](C)C)C=C2)c2ccc(N(C)C)cc2)cc1
CC50 (J774; ATP luminescence; 72 h): 4.91 µM

CNC(=O)CN1C(=O)Cc2c([nH]c3ccc(Br)cc23)-c2ccc(Cl)cc21
CC50 (J774; WST-1; 24 h): ≤ 100 µM

Cc1ccc(S(=O)(=O)c2nc(S(=O)(=O)NCc3ccccc3)sc2Cl)cc1
CC50 (HFF; ATP luminescence): 106 µM

O=C1c2ccccc2C(c2ccccc2F)C(=O)N1O (stereo not drawn)
CC50 (HFF; MTS; 7 days): 26 µM

Nc1ccn(C[C@@H](CO)OCP(=O)(O)O)c(=O)n1
CC50 (HFF; ATP luminescence; 14 days): 60 µM
